Measured values reported in ChEMBL document CHEMBL5543124, “Lead Compound Development of SRC-3 Inhibitors with Improved Pharmacokinetic Properties and Anticancer Efficacy” (J Med Chem, 2024).

What was measured:
MCF7 = test: Cytotoxicity against human MCF7 cells assessed as inhibition of cell growth incubated for 72 hrs by MTT assay; format: functional, cell-based; conditions: MCF7, 72 h
[1] = Half life in human liver microsomes at 1 uM incubated for 30 mins in presence of NADPH by LC-MS/MS analysis; format: ADME, Microsome; conditions: 0.5 h
Summary of the method: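 Human liver microsomes (1 mg/mL final) in 100 mM phosphate buffer with or without NADPH; compound at 1 μM final, 37 °C. Samples taken at 0, 5, 10, 20, 30 min (0 and 30 min without NADPH), quenched with cold acetonitrile containing internal standards, analysed by LC-MS/MS; verapamil as control.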

[2] = Cytotoxicity against CD-1 mouse Primary hepatocyte assessed as inhibition of cell growth incubated for 72 hrs by MTT assay; format: toxicity, cell-based; conditions: primary hepatocytes
[3] = Half life in CD-1 mouse at 1 mg/kg,iv administration measured upto 48 hrs by LC-MS/MS analysis; format: ADME, organism-based; conditions: in vivo
Summary of the method: (§1)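 Single intravenous bolus in ICR male mice (n = 3, 6 weeks); dosing solution 0.5 mg/mL in 20% DMSO, 16% PEG, 4% dextrose in PBS. Tail-vein blood (10 μL) taken at 2, 5, 15, 30 min and 1, 2, 4, 8, 24, 48 h. Plasma quantified by LC-MS/MS against a 0.5–1000 ng/mL calibration; parameters from non-compartmental analysis.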

[4] = Tmax in CD-1 mouse at 1 mg/kg,iv administration measured upto 48 hrs by LC-MS/MS analysis; format: ADME, organism-based; conditions: in vivo
Summary of the method: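 Male ICR mice (n=3, 6 weeks) given 1 mg/kg i.v. from a 0.5 mg/mL solution in 20% DMSO/16% PEG/4% dextrose in PBS. Tail-vein blood (10 μL) drawn at 2, 5, 15 and 30 min and at 1, 2, 4, 8, 24 and 48 h. Plasma quantified by LC-MS/MS against 0.5–1000 ng/mL calibration standards with QC samples. Parameters from non-compartmental analysis.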

[5] = Cmax in CD-1 mouse at 1 mg/kg,iv administration measured upto 48 hrs by LC-MS/MS analysis; format: ADME, organism-based; conditions: in vivo; summary of the method: as §1
[6] = AUC (0 to t) in CD-1 mouse at 1 mg/kg,iv administration measured upto 48 hrs by LC-MS/MS analysis; format: ADME, organism-based; conditions: in vivo; summary of the method: as §1
[7] = Clearance in CD-1 mouse at 1 mg/kg,iv administration measured upto 48 hrs by LC-MS/MS analysis; format: ADME, organism-based; conditions: in vivo; summary of the method: as §1
[8] = Half life in CD-1 mouse at 10 mg/kg,po administration measured upto 48 hrs by LC-MS/MS analysis; format: ADME, organism-based; conditions: in vivo
Summary of the method: (§2)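 Oral gavage in ICR male mice (n = 3); dosing solution 1 mg/mL in 20% DMSO, 16% PEG, 4% dextrose in PBS. Tail-vein blood (10 μL) taken at 15, 30 min and 1, 2, 4, 8, 24, 48 h. Plasma quantified by LC-MS/MS against a 0.5–1000 ng/mL calibration; parameters from a non-compartmental extravascular model.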

[9] = Tmax in CD-1 mouse at 10 mg/kg,po administration measured upto 48 hrs by LC-MS/MS analysis; format: ADME, organism-based; conditions: in vivo
Summary of the method: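 Male ICR mice (n=3) dosed by oral gavage at 10 mg/kg from a 1 mg/mL solution in 20% DMSO/16% PEG/4% dextrose in PBS. Tail-vein blood (10 μL) drawn at 15 and 30 min and at 1, 2, 4, 8, 24 and 48 h. Plasma quantified by LC-MS/MS against calibration standards. Parameters from non-compartmental extravascular model.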

[10] = Cmax in CD-1 mouse at 10 mg/kg,po administration measured upto 48 hrs by LC-MS/MS analysis; format: ADME, organism-based; conditions: in vivo; summary of the method: as §2
[11] = AUC (0 to t) in CD-1 mouse at 10 mg/kg,po administration measured upto 48 hrs by LC-MS/MS analysis; format: ADME, organism-based; conditions: in vivo; summary of the method: as §2
[12] = Oral bioavailability in CD-1 mouse at 10 mg/kg administration measured upto 48 hrs by LC-MS/MS analysis; format: ADME, organism-based; conditions: in vivo
[13] = target: Prostaglandin G/H synthase 1 (Homo sapiens, UniProt P23219); test: Inhibition of COX1 (unknown origin); format: toxicity
Summary of the method: (§3)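 Tested in a commercial off-target safety screening panel of 78 targets. Values reported as RC50, taken as IC50 except for agonist mode, where RC50 is EC50.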

[14] = target: T1, Prostaglandin G/H synthase 2 (Homo sapiens, UniProt P35354); test: Inhibition of COX2 (unknown origin); format: toxicity; summary of the method: as §3
T1 sequence (P35354 whole entry): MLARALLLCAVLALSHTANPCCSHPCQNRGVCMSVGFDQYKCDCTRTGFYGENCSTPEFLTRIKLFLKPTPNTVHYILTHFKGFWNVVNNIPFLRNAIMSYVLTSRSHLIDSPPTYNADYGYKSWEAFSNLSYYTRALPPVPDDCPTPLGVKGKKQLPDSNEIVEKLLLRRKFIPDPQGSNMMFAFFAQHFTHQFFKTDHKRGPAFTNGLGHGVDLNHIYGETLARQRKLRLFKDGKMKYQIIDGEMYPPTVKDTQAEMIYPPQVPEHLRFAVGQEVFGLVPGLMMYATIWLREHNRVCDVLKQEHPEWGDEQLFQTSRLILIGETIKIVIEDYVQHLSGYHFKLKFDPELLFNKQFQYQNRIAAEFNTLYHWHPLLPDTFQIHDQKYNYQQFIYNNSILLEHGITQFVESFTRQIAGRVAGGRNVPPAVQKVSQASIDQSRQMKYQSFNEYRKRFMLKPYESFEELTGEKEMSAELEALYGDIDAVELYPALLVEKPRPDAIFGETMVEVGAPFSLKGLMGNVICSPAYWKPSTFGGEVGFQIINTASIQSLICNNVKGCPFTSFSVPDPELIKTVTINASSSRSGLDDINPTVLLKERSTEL

[15] = target: Voltage-gated inwardly rectifying potassium channel KCNH2 (Homo sapiens, UniProt Q12809); test: Inhibition of hERG transfected in HEK293 cells by patch clamp assay; format: toxicity, cell-based
hERG (KCNH2) = hERG (KCNH2) (Homo sapiens, UniProt Q12809); test: Inhibition of hERG transfected in HEK293 cells at 30 uM by patch clamp assay relative to control; format: toxicity, cell-based; conditions: HEK293 cells transfected with hERG
[16] = Drug concentration in CD-1 mouse plasma at 37.7 micromol/kg,ip administration measured after 22 hrs by LC-MS/MS analysis; format: ADME, cell-free; conditions: dose 37.7 µmol/kg
Summary of the method: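 Female CD-1 mice (n = 3) dosed ip at 37.7 μmol/kg. Blood (20 μL) taken at 0.25, 5 and 22 h, processed to plasma, and drug quantified by LC-MS/MS.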

[17] = Stability in human plasma incubated upto 150 mins; format: ADME, cell-free; conditions: 2.5 h
[18] = Toxicity in mouse assessed as mild stress at 100 mg/kg,po administration for 4 weeks; format: organism-based; conditions: in vivo, 672 h
Summary of the method: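 Mice dosed orally at up to 100 mg/kg, the highest dose tested. Observed for signs of stress.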

[19] = Toxicity in mouse assessed as body weight loss at 50 mg/kg,po administration for 4 weeks; format: organism-based; conditions: in vivo, 672 h
Summary of the method: (§4)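 Mice dosed orally once daily at 50 or 100 mg/kg for 4 weeks. Body weight monitored throughout.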

[20] = Toxicity in mouse assessed as body weight loss at 100 mg/kg,po administration for 4 weeks; format: organism-based; conditions: in vivo, 672 h; summary of the method: as §4
[21] = Stability in CD-1 mouse plasma at 37.7 micromol/kg,ip administration measured after 22 hrs by LC-MS/MS analysis; format: ADME, cell-free; conditions: at 37.7 µmol/kg
Summary of the method: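 Female CD-1 mice (n=3) dosed i.p. at 37.7 μmol/kg (equimolar across compounds). Blood (20 μL) drawn at 0.25, 5 and 22 h and processed to plasma. Drug levels quantified by LC-MS/MS.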

CYP1A2 = test: Stability in human liver microsomes assessed as CYP1A2-mediated drug metabolism incubated for 1 hr; format: ADME, Microsome; conditions: read-out: Drug metabolism

Voltage-gated inwardly rectifying potassium channel KCNH2, sequence (Q12809 whole entry): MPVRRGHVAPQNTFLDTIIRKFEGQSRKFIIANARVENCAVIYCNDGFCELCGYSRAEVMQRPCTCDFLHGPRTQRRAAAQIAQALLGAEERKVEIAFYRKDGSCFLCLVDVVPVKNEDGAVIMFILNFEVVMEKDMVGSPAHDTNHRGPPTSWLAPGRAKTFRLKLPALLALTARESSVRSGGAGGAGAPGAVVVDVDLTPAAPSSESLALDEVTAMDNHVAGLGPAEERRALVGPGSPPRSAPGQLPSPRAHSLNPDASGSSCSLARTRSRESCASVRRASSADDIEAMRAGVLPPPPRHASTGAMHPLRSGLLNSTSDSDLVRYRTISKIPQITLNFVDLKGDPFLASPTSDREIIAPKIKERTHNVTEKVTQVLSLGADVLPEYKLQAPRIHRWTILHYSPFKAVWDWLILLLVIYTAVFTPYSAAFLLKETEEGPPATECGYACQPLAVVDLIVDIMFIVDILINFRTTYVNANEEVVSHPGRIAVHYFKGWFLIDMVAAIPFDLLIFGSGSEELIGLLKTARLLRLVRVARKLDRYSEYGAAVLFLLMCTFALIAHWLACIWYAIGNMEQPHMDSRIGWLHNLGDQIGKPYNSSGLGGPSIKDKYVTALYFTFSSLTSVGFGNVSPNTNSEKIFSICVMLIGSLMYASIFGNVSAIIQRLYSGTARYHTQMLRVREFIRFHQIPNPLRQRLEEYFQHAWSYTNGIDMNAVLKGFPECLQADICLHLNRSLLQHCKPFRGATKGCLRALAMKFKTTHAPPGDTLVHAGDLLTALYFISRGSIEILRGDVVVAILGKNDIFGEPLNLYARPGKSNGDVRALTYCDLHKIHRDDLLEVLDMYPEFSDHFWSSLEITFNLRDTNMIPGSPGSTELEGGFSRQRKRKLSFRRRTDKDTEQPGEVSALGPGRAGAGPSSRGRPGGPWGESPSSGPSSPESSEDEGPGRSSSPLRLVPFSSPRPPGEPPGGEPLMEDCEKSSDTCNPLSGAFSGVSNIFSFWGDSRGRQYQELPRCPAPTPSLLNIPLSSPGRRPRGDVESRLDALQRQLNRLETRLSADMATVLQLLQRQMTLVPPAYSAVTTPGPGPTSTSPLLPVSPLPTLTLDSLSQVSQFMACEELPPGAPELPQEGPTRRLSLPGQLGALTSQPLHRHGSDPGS
hERG (KCNH2), sequence (Q12809 whole entry): as above
Prostaglandin G/H synthase 1, sequence (P23219 whole entry): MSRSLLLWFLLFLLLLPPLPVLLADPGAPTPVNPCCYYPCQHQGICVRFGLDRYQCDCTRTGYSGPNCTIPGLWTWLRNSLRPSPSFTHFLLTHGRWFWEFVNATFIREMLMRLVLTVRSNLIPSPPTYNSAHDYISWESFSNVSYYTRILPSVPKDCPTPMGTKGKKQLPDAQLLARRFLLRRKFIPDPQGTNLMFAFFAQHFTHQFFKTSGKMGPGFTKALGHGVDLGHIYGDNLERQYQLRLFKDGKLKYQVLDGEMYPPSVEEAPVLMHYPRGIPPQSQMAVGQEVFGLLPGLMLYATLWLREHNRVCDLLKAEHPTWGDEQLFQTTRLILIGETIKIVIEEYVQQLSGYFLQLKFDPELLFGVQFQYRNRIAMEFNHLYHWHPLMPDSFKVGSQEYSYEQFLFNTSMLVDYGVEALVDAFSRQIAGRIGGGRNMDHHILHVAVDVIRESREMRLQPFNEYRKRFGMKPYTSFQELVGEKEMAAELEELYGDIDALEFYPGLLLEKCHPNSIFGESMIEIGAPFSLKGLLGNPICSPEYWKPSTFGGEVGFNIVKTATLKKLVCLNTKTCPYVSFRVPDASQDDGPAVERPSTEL

Cn1c(NNC(=O)c2ccccn2)nc2ccccc21
IC50 (MCF7): 494 nM

C/C(=N\N=c1/[nH]c2cc(F)c(F)cc2n1C)c1cccs1
IC50 (MCF7): > 1000 nM

C/C(=N\N=c1/[nH]c2cc(F)c(F)cc2n1C)c1cocn1
IC50 (MCF7): > 1000 nM

C/C(=N\N=c1/[nH]c2cc(F)c(F)cc2n1C)c1cn(C)cn1
IC50 (MCF7): > 1000 nM

Cn1c(N2N=C(c3ccccn3)CC2=O)nc2ccccc21
IC50 (MCF7): > 1000 nM

C/C(=N\N=c1/[nH]c2cc(F)c(F)cc2n1C)c1ccc(C(=O)O)cn1
IC50 (MCF7): > 1000 nM

C/C(=N\Nc1nc2ccccc2n1C)c1ccccn1
IC50 (MCF7): 22 nM | t1/2 [1]: 3 min

C/C(=N\N=c1/[nH]c2cc(F)c(F)cc2n1C)c1ccccc1
IC50 (MCF7): > 1000 nM

C/C(=N\N=c1/[nH]c2cc(Cl)c(Cl)cc2n1C)c1ccc(F)cn1
IC50 (MCF7): 18 nM

C/C(=N\Nc1nc2cc(F)c(F)cc2n1C)c1ncccn1
IC50 at 72 h [2]: > 1000 nM | t1/2 [3]: 195 min | Tmax [4]: 1.98 min | Cmax [5]: 552 ng/mL | AUCt [6]: 87.6 ng·h/mL | clearance [7]: 176 mL/min/kg | t1/2 [8]: 545 min | Tmax [9]: 15 min | Cmax [10]: 89 ng/mL | AUCt [11]: 477 ng·h/mL | F [12]: 54.4% | IC50 [13]: 2900 nM | IC50 [14]: 2400 nM | IC50 [15]: > 30000 nM | inhibition at 30 µM (hERG (KCNH2)): < 50% | t1/2 [1]: 3.71 min | concentration at 22 h [16]: 117 nM | Stability [17]: Stable | Activity [18]: Non-Toxic | Activity [19]: Non-Toxic | Activity [20]: Non-Toxic | Stability [21]: Stable | metabolised at 1 h (CYP1A2): 98%

COC(=O)c1ccc(/C(C)=N/N=c2\[nH]c3cc(F)c(F)cc3n2C)nc1
IC50 (MCF7): 2.9 nM

C/C(=N\N=c1/sc2ccccc2n1C)c1ccc(F)cn1
IC50 (MCF7): > 1000 nM

C/C(=N\N=c1/[nH]c2cc(F)c(F)cc2n1C)c1cccnc1
IC50 (MCF7): > 1000 nM

C/C(=N\N=c1/[nH]c2cc(F)c(F)cc2n1C)c1ccncn1
IC50 (MCF7): 10.7 nM

C/C(=N\Oc1nc2ccccc2n1C)c1ccccn1
IC50 (MCF7): > 1000 nM

C/C(=N\N=c1n(C)c2ccccc2n1C)c1ccc(F)cn1
IC50 (MCF7): > 1000 nM

C/C(=N\N=c1/[nH]c2cc(F)c(F)cc2n1C)c1ccc(OCCCS(C)(=O)=O)cn1
IC50 (MCF7): 249 nM

C/C(=N\N=c1/[nH]c2cc(F)c(F)cc2n1C)c1ccc(OCCCN2CCOCC2)cn1
IC50 (MCF7): 30.5 nM

C/C(=N\N=c1/[nH]c2cc(F)c(F)cc2n1C)c1ccc(C(=O)N2CCOCC2)cn1
IC50 (MCF7): 44.7 nM

C/C(=N\N=c1/[nH]c2cc(F)c(F)cc2n1C)c1ccc(C(N)=O)cn1
IC50 (MCF7): 2.7 nM

C/C(=N\N=c1/[nH]c2cc(F)c(F)cc2n1C)c1ccncc1
IC50 (MCF7): > 1000 nM

C/C(=N\N=c1/[nH]c2cc(F)c(F)cc2n1C)c1ccc(-c2nnn[nH]2)cn1
IC50 (MCF7): > 1000 nM

C/C(=N\Nc1nc2cc(F)ccc2n1C)c1ccc(F)cn1
IC50 (MCF7): 2.5 nM | t1/2 [1]: 5.76 min | Stability [21]: Stable

C/C(=N\N=c1/[nH]c2cc(F)c(F)cc2n1C)c1ccccn1
IC50 (MCF7): 6.3 nM

C/C(=N\N=c1/[nH]c2cc(F)c(F)cc2n1C)c1ccc(-c2cnn(C)c2)cn1
IC50 (MCF7): 6.7 nM

C/C(=N\Nc1nc2ccccc2n1C)c1ccc(F)cn1
IC50 (MCF7): 5.4 nM | t1/2 [1]: 4.93 min | Stability [21]: Stable
